Measurements from ChEMBL document CHEMBL1144531, “Novel selective inhibitors of neutral endopeptidase for the treatment of female sexual arousal disorder” (Bioorg Med Chem, 2007).

How the values were obtained:
[1] = Inhibition of dog kidney cortex NEP at pH 7; parameters: species or system Canis lupus familiaris
Sus scrofa = species on record: Sus scrofa; experiment: Inhibition of pig ACE
Procedure, shortened: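 Porcine ACE; same format as the NEP assay. Substrate o-aminobenzoyl-Gly-Gly-p-nitro-Phe-Pro-OH, 10 µM final, in 50 mM Tris-Cl pH 7.4 (37 °C) with 300 mM NaCl. Stopped with 2 mM EDTA; fluorescence read-out. IC50 from dilution series.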

[2] = target: T1, Endothelin-converting enzyme 1 (Homo sapiens) (UniProt P42892); experiment: Inhibition of human ECE1
T1 sequence (whole entry): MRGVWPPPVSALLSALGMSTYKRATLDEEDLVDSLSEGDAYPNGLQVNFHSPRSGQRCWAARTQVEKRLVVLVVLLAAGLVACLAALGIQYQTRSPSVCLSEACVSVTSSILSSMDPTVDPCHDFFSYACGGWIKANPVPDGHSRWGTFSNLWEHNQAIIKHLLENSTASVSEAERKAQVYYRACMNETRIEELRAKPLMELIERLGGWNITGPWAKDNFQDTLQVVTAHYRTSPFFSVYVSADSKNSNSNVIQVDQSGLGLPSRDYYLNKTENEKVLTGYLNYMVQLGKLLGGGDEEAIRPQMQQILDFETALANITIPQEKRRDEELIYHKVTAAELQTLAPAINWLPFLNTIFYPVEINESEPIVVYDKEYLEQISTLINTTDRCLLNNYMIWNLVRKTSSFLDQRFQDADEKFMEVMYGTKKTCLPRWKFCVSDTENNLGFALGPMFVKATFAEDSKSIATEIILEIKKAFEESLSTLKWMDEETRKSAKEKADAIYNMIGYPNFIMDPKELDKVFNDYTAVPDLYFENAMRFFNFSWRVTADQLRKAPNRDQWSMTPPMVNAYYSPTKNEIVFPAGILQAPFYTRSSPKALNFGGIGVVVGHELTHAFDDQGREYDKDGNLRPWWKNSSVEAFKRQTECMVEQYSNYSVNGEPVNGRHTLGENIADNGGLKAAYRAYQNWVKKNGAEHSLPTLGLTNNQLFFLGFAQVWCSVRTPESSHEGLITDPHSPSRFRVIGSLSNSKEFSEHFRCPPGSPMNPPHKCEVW
Procedure, shortened: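 Human ECE-1, run like the ACE assay (50 mM Tris-Cl pH 7.4, 300 mM NaCl, EDTA stop), with Big ET-1 as substrate. IC50 from dilution series.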

[3] = Distribution coefficient, log D in n-octanol and phosphate buffer at pH 7.4; assay type: physicochemical
[4] = Metabolic stability in human liver microsomes at 1 uM; assay type: ADME, Microsome
Procedure, shortened: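 Human liver microsomes, 1 µM compound with 0.5 µM CYP. Reported as first-order compound disappearance half-life.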

[5] = Permeability from apical to basolateral side of the Caco-2 cell membrane at pH 7.4; assay type: ADME, cell-based; conditions: human, Caco-2, pH 7.4
Procedure, shortened: (§1)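 Caco-2 monolayers; apparent permeability (Papp) measured with pH 7.4 in both apical and basolateral chambers.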

[6] = Permeability from basolateral to apical side of the Caco-2 cell membrane at pH 7.4; assay type: ADME, cell-based; conditions: human, Caco-2, pH 7.4; procedure, shortened: as §1
Neprilysin [7] = target: T2, Neprilysin (Rattus norvegicus, UniProt P07861); experiment: Inhibition of rat NEP
T2 sequence (P07861 whole entry): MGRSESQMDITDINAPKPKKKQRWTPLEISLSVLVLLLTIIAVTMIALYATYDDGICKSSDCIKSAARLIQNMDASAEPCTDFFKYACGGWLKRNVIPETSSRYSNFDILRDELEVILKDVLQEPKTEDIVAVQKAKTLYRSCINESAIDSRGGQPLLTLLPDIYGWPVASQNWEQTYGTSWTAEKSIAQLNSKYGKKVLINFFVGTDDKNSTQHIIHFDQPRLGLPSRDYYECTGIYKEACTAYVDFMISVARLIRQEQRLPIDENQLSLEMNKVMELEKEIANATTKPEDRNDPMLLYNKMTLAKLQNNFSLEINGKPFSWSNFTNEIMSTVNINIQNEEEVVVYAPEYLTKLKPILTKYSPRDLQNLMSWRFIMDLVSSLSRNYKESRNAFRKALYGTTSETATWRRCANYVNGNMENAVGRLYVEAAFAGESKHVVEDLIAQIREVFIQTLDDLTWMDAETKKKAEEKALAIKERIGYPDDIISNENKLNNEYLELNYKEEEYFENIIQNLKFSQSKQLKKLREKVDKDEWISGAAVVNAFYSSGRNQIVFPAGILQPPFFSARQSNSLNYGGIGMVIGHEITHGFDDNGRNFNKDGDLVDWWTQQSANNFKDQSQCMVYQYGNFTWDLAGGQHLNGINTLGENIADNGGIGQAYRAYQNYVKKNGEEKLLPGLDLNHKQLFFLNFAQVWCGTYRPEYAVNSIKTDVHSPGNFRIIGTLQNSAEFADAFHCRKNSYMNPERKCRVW
Procedure, shortened: (§2)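 Fluorogenic assay with Abz-D-Arg-Arg-Leu-EDDnp as substrate (solution at 50 µM before mixing). Inhibitor is pre-mixed with substrate, and enzyme is added, diluted so that conversion stays at or below ~10% in 1 h. Incubation runs 1 h at 37 °C with shaking in Tris–Cl, then is stopped with phosphoramidon. Read-out is Ex320/Em420. Each IC50 uses a 10-point half-log series in duplicate.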

Neprilysin [8] = target: T3, Neprilysin (Oryctolagus cuniculus, UniProt P08049); experiment: Inhibition of rabbit NEP; procedure, shortened: as §2
T3 sequence (P08049 whole entry): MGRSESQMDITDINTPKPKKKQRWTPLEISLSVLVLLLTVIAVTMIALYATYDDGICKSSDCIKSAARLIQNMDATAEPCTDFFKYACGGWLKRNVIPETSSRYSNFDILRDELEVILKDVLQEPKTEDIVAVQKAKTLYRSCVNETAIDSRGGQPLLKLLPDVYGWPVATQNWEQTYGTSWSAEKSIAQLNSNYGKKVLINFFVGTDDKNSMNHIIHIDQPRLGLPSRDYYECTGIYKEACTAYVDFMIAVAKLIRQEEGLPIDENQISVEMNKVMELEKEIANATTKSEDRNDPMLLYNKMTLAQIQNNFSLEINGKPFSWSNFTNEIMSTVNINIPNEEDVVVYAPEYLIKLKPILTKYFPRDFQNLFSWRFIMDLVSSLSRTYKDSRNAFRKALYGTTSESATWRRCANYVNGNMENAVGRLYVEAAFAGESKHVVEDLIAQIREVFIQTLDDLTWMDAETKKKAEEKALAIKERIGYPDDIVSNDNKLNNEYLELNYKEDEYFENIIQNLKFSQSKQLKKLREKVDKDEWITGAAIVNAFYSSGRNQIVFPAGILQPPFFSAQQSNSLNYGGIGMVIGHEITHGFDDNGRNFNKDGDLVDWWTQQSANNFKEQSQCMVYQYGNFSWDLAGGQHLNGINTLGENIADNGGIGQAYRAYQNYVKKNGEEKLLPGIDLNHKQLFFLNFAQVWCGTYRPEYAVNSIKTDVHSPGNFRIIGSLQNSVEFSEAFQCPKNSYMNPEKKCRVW

[9] = Inhibition of dog kidney cortex NEP at pH 7.4; parameters: species or system Canis lupus familiaris
[10] = Clearance in rat at 1 mg/kg, iv and 1 mg/kg, po; assay type: ADME, organism-based; conditions: in vivo
Procedure, shortened: (§3)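 Male CD rats, jugular vein cannulated under general anaesthesia; dosed 1 mg/kg iv (tail vein) and po (gavage). Serial 0.2 ml blood samples taken from the cannula into heparin, centrifuged to plasma, stabilised with 0.01 parts 85% phosphoric acid, frozen. Plasma levels measured by LC–MS–MS after C18 solid-phase extraction, with internal standard.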

[11] = Volume of distribution in rat at 1 mg/kg, iv and 1 mg/kg, po; assay type: ADME, organism-based; conditions: in vivo, read-out: Vdss; procedure, shortened: as §3
[12] = Half life in rat at 1 mg/kg, iv and 1 mg/kg, po; assay type: ADME, organism-based; conditions: in vivo; procedure, shortened: as §3
[13] = Fraction unbound ligand in rat at 1 mg/kg, iv and 1 mg/kg, po; assay type: ADME, organism-based; conditions: in vivo
Procedure, shortened: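 Fraction unbound in rat plasma measured at 1 µg/ml by equilibrium dialysis against isotonic Krebs–Ringer bicarbonate buffer, pH 7.4.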

[14] = Oral bioavailability in rat at 1 mg/kg, iv and 1 mg/kg, po; assay type: ADME, organism-based; conditions: in vivo; procedure, shortened: as §3
Homo sapiens = species on record: Homo sapiens; experiment: Protein binding in human plasma at 1 ug/ml by equilibrium dialysis; conditions: read-out: PPB (converted)

SMILES | IC50 [1] [nM] | Activity (Sus scrofa) [µM] | Activity [2] [µM] | logD [3] | half-life at 1 µM [4] [h] | Papp A→B [5] [×10⁻⁶ cm/s] | also measured
COCC[C@H](CC1(C(=O)NCCCc2ccc(Cl)cc2)CCCC1)C(=O)O | 0.9 | > 3 | > 3 | 1 | > 2 | 12 | Papp B→A [6]: 14 ×10⁻⁶ cm/s; IC50 (Neprilysin [7]): 0.6 nM; IC50 (Neprilysin [8]): 0.8 nM; IC50 [9]: 3.8 nM; clearance [10]: 3.5 mL/min/kg; Vd [11]: 0.6 L/kg; half-life [12]: 1.9 h; fraction unbound [13]: 0.083; bioavailability [14]: 70%
COCCC(CC1(C(=O)N[C@@H]2C[C@H]2c2ccc(OC)cc2)CCCC1)C(=O)O (relative stereo) | 8 | > 3 |  |  |  |  | 
COCC[C@H](CC1(C(=O)N[C@@H]2C[C@H]2c2ccc(OC)cc2)CCCC1)C(=O)O | 8 | > 3 | > 3 | 0.3 | > 2 | 7 | IC50 [9]: 5.7 nM; fraction unbound at 1 ug/ml (Homo sapiens): 0.032
COCCC(CC1(C(=O)NCCCc2ccc(Cl)cc2)CCCC1)C(=O)O (centres undefined) | 2 | > 3 |  |  |  |  | 
COCCC(CC1(C(=O)NCCOc2ccc(OC)cc2)CCCC1)C(=O)O (centres undefined) | 35 | > 3 |  |  |  |  | 
COCC[C@H](CC1(C(=O)NCCCc2ccc(F)cc2)CCCC1)C(=O)O | 2 | > 3 | > 3 | 0.5 | > 2 | 12 | IC50 [9]: 8.8 nM; clearance [10]: 13 mL/min/kg; Vd [11]: 2.7 L/kg; half-life [12]: 2.4 h; fraction unbound [13]: 0.138; bioavailability [14]: 138%; fraction unbound at 1 ug/ml (Homo sapiens): 0.124
CCCCCCCNC(=O)C1(CC(CCOC)C(=O)O)CCCC1 (centres undefined) | 8 | > 3 |  |  |  |  | 
COCCC(CC1(C(=O)NC2(CO)Cc3ccccc3C2)CCCC1)C(=O)O (centres undefined) | 11 | > 3 |  |  |  |  | 
COCCC(CC1(C(=O)N[C@@H]2C[C@H]2c2ccc(F)cc2)CCCC1)C(=O)O (relative stereo) | 40 | > 3 |  |  |  |  | 
CCCC(CC1(C(=O)N[C@H]2C[C@@H]2c2ccccc2)CCCC1)C(=O)O (relative stereo) | 160 | > 3 |  |  |  |  | 
CCC[C@H](CC1(C(=O)Nc2nnc(CC)s2)CCCC1)C(=O)O | 23.7 | > 3 | > 3 | 0.5 | > 2 | 9 | clearance [10]: 3 mL/min/kg; Vd [11]: 0.44 L/kg; half-life [12]: 1.7 h; Fu [13]: 0.106
COCCC(CC1(C(=O)NCCc2ccccc2)CCCC1)C(=O)O (centres undefined) | 500 | > 3 |  |  |  |  | 
COCC(CC1(C(=O)N[C@H]2C[C@@H]2c2ccccc2)CCCC1)C(=O)O (relative stereo) | 65 | > 3 |  |  |  |  | 
